Measurements reported in ChEMBL document CHEMBL3785029, “Synthesis and Characterization of Fatty Acid Conjugates of Niacin and Salicylic Acid” (J Med Chem, 2016).
Active and inactive are the calls of the source. The calls are words filed in the database; no cut-off is given here.

How the values were obtained:
Rattus norvegicus [1] = assay: Cmax in Sprague-Dawley rat assessed as nicotinuric acid at 100 mg/kg, po administered as single dose measured up to 6 hrs post dose by LC/MS/MS analysis; assay type: ADME, organism-based; design: dose 100 mg/kg, route oral; details: in vivo
Outline: (§1)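 Single oral dose to Sprague Dawley rats; plasma collected at 0.25, 0.5, 1, 2, 4 and 6 hr; analytes in plasma quantified by LC/MS/MS.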

Plasma [2] = assay: Drug metabolism in Sprague-Dawley rat plasma assessed as nicotinuric acid levels at 100 mg/kg, po administered as single dose after 6 hrs by LC/MS/MS analysis; assay type: ADME, organism-based; details: in vivo; outline: as §1
Plasma [3] = assay: Metabolic stability in mouse plasma at 5 uM up to 2 hrs by LC-MS-MS analysis; assay type: ADME, cell-free
Outline: (§2)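 Plasma from each species diluted to 50% with 0.05 M PBS pH 7.4 and prewarmed to 37 °C; compound added at 5 µM final (from DMSO stock diluted in MeOH); triplicate incubations at 37 °C, sampled at 0, 30, 60, 120 min, quenched with acetonitrile containing internal standard, centrifuged, analysed by LC/MS/MS.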

Plasma [4] = assay: Metabolic stability in human plasma at 5 uM up to 2 hrs by LC-MS-MS analysis; assay type: ADME, cell-free; outline: as §2
[5] = molecular target: T1, Fatty-acid amide hydrolase 1 (Homo sapiens, UniProt O00519); assay: Drug metabolism in human HepG2 cells assessed as FAAH-mediated compound hydrolysis by measuring level of EPA at 50 uM by LC/MS-MS analysis; assay type: ADME, cell-based; details: hepg2, 50 µM, TDE = time-dependent effect
T1 sequence (O00519 whole entry): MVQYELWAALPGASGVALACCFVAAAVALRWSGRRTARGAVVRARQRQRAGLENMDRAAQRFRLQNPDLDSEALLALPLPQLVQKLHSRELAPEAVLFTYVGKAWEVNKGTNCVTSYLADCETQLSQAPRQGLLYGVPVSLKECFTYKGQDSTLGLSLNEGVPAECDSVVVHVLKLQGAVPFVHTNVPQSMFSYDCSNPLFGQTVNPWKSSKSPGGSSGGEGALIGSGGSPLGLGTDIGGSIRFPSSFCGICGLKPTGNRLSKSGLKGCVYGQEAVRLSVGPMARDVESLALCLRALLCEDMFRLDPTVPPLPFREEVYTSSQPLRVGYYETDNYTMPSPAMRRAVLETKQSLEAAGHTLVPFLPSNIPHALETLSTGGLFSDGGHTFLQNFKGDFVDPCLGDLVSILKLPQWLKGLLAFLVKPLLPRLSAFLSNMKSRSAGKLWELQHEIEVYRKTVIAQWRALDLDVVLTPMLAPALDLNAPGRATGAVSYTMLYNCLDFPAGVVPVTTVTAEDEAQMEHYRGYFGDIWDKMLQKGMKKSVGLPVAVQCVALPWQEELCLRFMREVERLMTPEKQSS

Intestine [6] = assay: Drug metabolism in Sprague-Dawley rat intestine assessed as nicotinuric acid formation at 300 mg/kg, qd administered through oral gavage for 7 days measured 2 hrs post last dose by LC/MS/MS analysis; assay type: ADME, organism-based; details: in vivo
Intestine [7] = assay: Drug metabolism in Sprague-Dawley rat intestine assessed as linker EPA metabolite (5Z,8Z,11Z,14Z,17Z)-N-(2-aminoethyl)icosa-5,8,11,14,17-pentaenamide formation at 300 mg/kg, qd administered through oral gavage for 7 days measured 2 hrs post last dose by LC/MS/MS analysis; assay type: ADME, organism-based; details: in vivo
Mus musculus [8] = assay: Inhibition of LDL cholesterol levels in po dosed ApoE*3-Leiden mouse plasma administered for 16 weeks; assay type: functional, organism-based
Outline: (§3)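 Transgenic ApoE*3-Leiden mice on high-cholesterol Western-type diet dosed over 16 weeks; plasma PCSK9, total cholesterol, triglycerides and lipoprotein profile (VLDL, LDL) assessed at study end.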

Plasma [9] = assay: Metabolic stability in rat plasma at 5 uM up to 2 hrs by LC-MS-MS analysis; assay type: ADME, cell-free; outline: as §2
Rattus norvegicus [10] = assay: AUClast in Sprague-Dawley rat assessed as nicotinuric acid at 100 mg/kg, po administered as single dose measured up to 6 hrs post dose by LC/MS/MS analysis; assay type: ADME, organism-based; design: dose 100 mg/kg, time < 6 hr, route oral; details: in vivo; outline: as §1
Mus musculus [11] = assay: Inhibition of PCSK9 levels in po dosed ApoE*3-Leiden mouse plasma administered for 16 weeks; assay type: functional, organism-based; outline: as §3
Liver [12] = assay: Drug metabolism in Sprague-Dawley rat liver assessed as niacin formation at 300 mg/kg, qd administered through oral gavage for 7 days measured 2 hrs post last dose by LC/MS/MS analysis; assay type: ADME, organism-based; details: in vivo, BLD = below limit of detection
Plasma [13] = assay: Drug metabolism in Sprague-Dawley rat plasma assessed as linker EPA metabolite (5Z,8Z,11Z,14Z,17Z)-N-(2-aminoethyl)icosa-5,8,11,14,17-pentaenamide formation at 300 mg/kg, qd administered through oral gavage for 7 days measured 2 hrs post last dose by LC/MS/MS analysis; assay type: ADME, organism-based; details: in vivo
Rattus norvegicus [14] = assay: AUClast in Sprague-Dawley rat assessed as salicyluric acid at 300 mg/kg, po measured up to 24 hrs post dose; assay type: ADME, organism-based; design: time < 24 hr, dose 300 mg/kg, route oral; details: in vivo
Outline: (§4)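 Single oral dose of 300 mg/kg to Sprague Dawley rats. Plasma collected at 0, 0.5, 1, 2, 4, 8 and 24 hr. Analytes were the parent, the salicylate-linker and linker-DHA metabolites, salicylic acid and salicyluric acid; Cmax and AUClast derived.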

Brain = assay: Drug metabolism in Sprague-Dawley rat brain assessed as salicyluric acid formation at 300 mg/kg, po administered for 14 days followed by 7 day washout cycle measured on day 21; assay type: ADME, organism-based; details: in vivo
Muscle tissue [15] = assay: Drug metabolism in Sprague-Dawley rat muscle assessed as salicylic acid formation at 300 mg/kg, po administered for 7 days measured 4 hrs post dose on day 7; assay type: ADME, organism-based; details: in vivo
Outline: (§5)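 Male Sprague Dawley rats, groups of 4, dosed orally at 300 mg/kg once daily for 14 days. Animals killed on days 1, 3, 7 and 14, with plasma, brain, epididymal fat, liver and muscle taken 4 hr after dosing. Parent, salicylic acid and salicyluric acid were measured.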

Plasma [16] = assay: Drug metabolism in Sprague-Dawley rat plasma assessed as salicyluric acid formation at 300 mg/kg, po administered for 7 days measured 4 hrs post dose on day 7; assay type: ADME, organism-based; details: in vivo; outline: as §5
Plasma [17] = assay: Drug metabolism in Sprague-Dawley rat plasma assessed as salicyluric acid formation at 300 mg/kg, po measured up to 24 hrs post dose; assay type: ADME, organism-based; details: in vivo; outline: as §4
[18] = Plasma concentration in Sprague-Dawley rat at 300 mg/kg, po administered for 7 days measured 4 hrs post dose on day 7; assay type: ADME, organism-based
Outline: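 Male Sprague Dawley rats in groups of 4 received 300 mg/kg orally once daily for up to 14 days. Animals were sacrificed on days 1, 3, 7 and 14, with plasma and tissues (brain, epididymal fat, liver, muscle) collected 4 h after dosing. Samples were analysed by LC/MS/MS for parent compound, salicylic acid and salicyluric acid.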

Muscle tissue [19] = assay: Drug metabolism in Sprague-Dawley rat muscle assessed as salicylic acid formation at 300 mg/kg, po administered for 14 days followed by 7 day washout cycle measured on day 21; assay type: ADME, organism-based; details: in vivo
Plasma [20] = assay: Drug metabolism in Sprague-Dawley rat plasma assessed as N-(2-aminoethyl)-2-hydroxy-benzamide formation at 300 mg/kg, po measured up to 24 hrs post dose; assay type: ADME, organism-based; details: in vivo; outline: as §4
[21] = Cmax in Sprague-Dawley rat at 300 mg/kg, po measured up to 24 hrs post dose; assay type: ADME, organism-based; design: dose 300 mg/kg, route oral; details: in vivo; outline: as §4
[22] = Inhibition of NFkappaB in mouse RAW264.7 cells preincubated for 2 hrs followed by LPS addition for 3 hrs by luciferase reporter gene assay relative to control; assay type: cell-based
Liver [23] = assay: Drug metabolism in Sprague-Dawley rat liver assessed as salicylic acid formation at 300 mg/kg, po administered for 7 days measured 4 hrs post dose on day 7; assay type: ADME, organism-based; details: in vivo; outline: as §5

## CC/C=C\C/C=C\C/C=C\C/C=C\C/C=C\CCCC(=O)NCCNC(=O)c1cccnc1
Rattus norvegicus [1]
  Cmax: 1131 ng/mL
Plasma [2]
  Drug metabolism: > 200 ng/mL
Plasma [3]
  Stability: Stable
Plasma [4]
  Stability: Stable
[5]
  Drug metabolism: tde
Intestine [6]
  Drug metabolism: 1387 ng/g
Intestine [7]
  Drug metabolism: 74 ng/g
Mus musculus [8]
  inhibition: Active
Plasma [9]
  Stability: Stable
Rattus norvegicus [10]
  AUClast: 3484 ng·h/mL
Mus musculus [11]
  inhibition: Active
Liver [12]
  Drug metabolism: BLD
Plasma [13]
  Drug metabolism: 1.1 ng/mL

## CC/C=C\C/C=C\C/C=C\C/C=C\C/C=C\C/C=C\CCC(=O)NCCNC(=O)c1ccccc1O [EDASALONEXENT]
Rattus norvegicus [14]
  AUClast: 2937 ng·h/mL
Brain
  Drug metabolism: metabolite_notdetected
Muscle tissue [15]
  Drug metabolism: 265.73 ng/g
Plasma [16]
  Drug metabolism: 764.41 ng/mL
Plasma [17]
  Drug metabolism: metabolite_detected
[18]
  concentration at 4 h: 116 ng/mL
Muscle tissue [19]
  Drug metabolism: metabolite_notdetected
Plasma [20]
  Drug metabolism: metabolite_detected
[21]
  Cmax: 477 ng/mL
[22]
  IC50: 25.4 µM
Liver [23]
  Drug metabolism: 235.91 ng/g
